Laboratory results taken from ChEMBL document CHEMBL2424632, “Substituted 2-hydroxy-N-(arylalkyl)benzamides induce apoptosis in cancer cell lines” (Eur J Med Chem, 2013).
The source made the active and inactive calls. The rule behind the calls is not given here.

system: MCF7; assay: Cytotoxicity against human MCF7 cells after 72 hrs by calcein-AM assay; format: functional, cell-based; conditions: MCF7, 72 h

Row | Compound | IC50 [µM]
1 | O=C(N[C@H](Cc1ccccc1)C(=O)Nc1cccc(Cl)c1)c1cc(Cl)ccc1O | 18.4
2 | O=C(N[C@H](Cc1ccccc1)C(=O)Nc1ccc(Cl)c(Cl)c1)c1cc(Cl)ccc1O | > 10
3 | O=C(N[C@H](Cc1ccccc1)C(=O)Nc1ccc(Cl)cc1)c1ccc(Cl)cc1O | > 10
4 | C[C@@H](NC(=O)c1ccc(Cl)cc1O)C(=O)Nc1ccc(Cl)cc1 | > 10
5 | CC(C)[C@H](NC(=O)c1cc(Cl)ccc1O)C(=O)Nc1ccc(Cl)c(Cl)c1 | > 10
6 | CC(C)(C)[C@H](NC(=O)c1cc(Cl)ccc1O)C(=O)Nc1cccc(C(F)(F)F)c1 | 8.8
7 | CC(C)[C@H](NC(=O)c1cc(Cl)ccc1O)C(=O)Nc1ccc(Cl)cc1 | > 10
8 | CC(C)[C@@H](NC(=O)c1cc(Cl)ccc1O)C(=O)Nc1cccc(Cl)c1 | > 10
9 | COc1ccc(NC(=O)[C@@H](NC(=O)c2cc(Cl)ccc2O)C(C)C)cc1 | > 10

system: G-361; assay: Induction of apoptosis in human G361 cells assessed as caspase-3/7 activation at 2 uM after 24 hrs by fluorescence assay relative to control; format: functional; conditions: not given
In short: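 G361 cells seeded at 20,000 per well overnight, then exposed 24 h to compound at 2 µM final. 3x caspase-3/7 buffer (HEPES pH 7.4, NaCl, KCl, MgCl2, EGTA, NP-40, CHAPS, sucrose, DTT, PMSF) with Ac-DEVD-AMC substrate added; incubated 37 °C, fluorescence read after 4 h at 346/442 nm; activity expressed relative to untreated cells.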

Row | Compound | Activity
10 | CC(C)(C)[C@H](NC(=O)c1cc(Cl)ccc1O)C(=O)Nc1cccc(C(F)(F)F)c1 | Active

system: HOS; assay: Cytotoxicity against human HOS cells after 72 hrs by calcein-AM assay; format: functional, cell-based; conditions: not given

Row | Compound | IC50 [µM]
11 | CC(C)(C)[C@H](NC(=O)c1cc(Cl)ccc1O)C(=O)Nc1cccc(C(F)(F)F)c1 | 7.8

system: K562; assay: Cytotoxicity against human K562 cells after 72 hrs by calcein-AM assay; format: functional, cell-based; conditions: K562, 72 h

Row | Compound | IC50 [µM]
12 | O=C(N[C@H](Cc1ccccc1)C(=O)Nc1cccc(Cl)c1)c1cc(Cl)ccc1O | > 20
13 | O=C(N[C@H](Cc1ccccc1)C(=O)Nc1ccc(Cl)c(Cl)c1)c1cc(Cl)ccc1O | > 10
14 | O=C(N[C@H](Cc1ccccc1)C(=O)Nc1ccc(Cl)cc1)c1ccc(Cl)cc1O | > 10
15 | C[C@@H](NC(=O)c1ccc(Cl)cc1O)C(=O)Nc1ccc(Cl)cc1 | > 10
16 | CC(C)[C@H](NC(=O)c1cc(Cl)ccc1O)C(=O)Nc1ccc(Cl)c(Cl)c1 | > 10
17 | CC(C)(C)[C@H](NC(=O)c1cc(Cl)ccc1O)C(=O)Nc1cccc(C(F)(F)F)c1 | 5.9
18 | CC(C)[C@H](NC(=O)c1cc(Cl)ccc1O)C(=O)Nc1ccc(Cl)cc1 | > 20
19 | CC(C)[C@@H](NC(=O)c1cc(Cl)ccc1O)C(=O)Nc1cccc(Cl)c1 | > 10
20 | COc1ccc(NC(=O)[C@@H](NC(=O)c2cc(Cl)ccc2O)C(C)C)cc1 | > 10

system: G-361; assay: Cytotoxicity against human G361 cells after 72 hrs by calcein-AM assay; format: functional, cell-based; conditions: G-361, 72 h

Row | Compound | IC50 [µM]
21 | CC(C)(C)[C@H](NC(=O)c1cc(Cl)ccc1O)C(=O)Nc1cccc(C(F)(F)F)c1 | 8.3

system: HeLa; assay: Cytotoxicity against human HeLa cells after 72 hrs by calcein-AM assay; format: functional, cell-based; conditions: not given

Row | Compound | IC50 [µM]
22 | CC(C)(C)[C@H](NC(=O)c1cc(Cl)ccc1O)C(=O)Nc1cccc(C(F)(F)F)c1 | 6.5

system: HCT-116; assay: Cytotoxicity against human HCT116 cells after 72 hrs by calcein-AM assay; format: functional, cell-based; conditions: HCT-116, 72 h

Row | Compound | IC50 [µM]
23 | CC(C)(C)[C@H](NC(=O)c1cc(Cl)ccc1O)C(=O)Nc1cccc(C(F)(F)F)c1 | 5.4
